1 molecule from publication PMC3612139 (Bioorganic chemistry, 2013) can be followed below.

The experiment relates to HL-60 promyelocytes. Put plainly: HL-60 differentiation. It is filed as cell-based. The conditions noted are these: Homo sapiens, HL-60, read-out: HL-60 differentiation EC50. Summed up:
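Differentiation of HL-60 promyelocytes to monocytes, scored as the percentage of cells reducing nitro blue tetrazolium. EC50 taken from dose–response curves as the concentration giving 50% maturation. Ratio is the average of test compound EC50 over 1α,25-(OH)2D3 EC50. Run in duplicate on at least two occasions.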

By EC50 is commonly meant the concentration giving half of the maximal effect. As to `C=C1/C(=C\C=C2/CCC[C@]3(C)[C@@H]([C@H](C)CCCC(C)(C)O)CC[C@@H]23)C[C@@H](O)C[C@@H]1O` [Compound 1, 1α,25-Dihydroxyvitamin D3], the EC50 is 2 nM.
